From ChEMBL document CHEMBL1159001, “Isolation, purification, and cytotoxicity of 5-methoxypodophyllotoxin, a lignan from a root culture of Linum flavum” (1992)
In brackets after ≈: the same amount, converted by molar mass.

System: not listed separately
Test: Cytotoxicity against mouse EAT cells after 4 days by trypan blue assay
Assay type: functional
Conditions: 96 h, read-out: ED50 (the source's name)
In short: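 Murine Ehrlich ascites tumor cells grown in suspension in RPMI 1640 with 10% fetal calf serum, streptomycin and penicillin G (doubling time 12–14 h). Exponential-phase cells, viability >95% by trypan blue. Lignans came from 0.5 or 5 mM 96% EtOH stocks, in 24 twofold dilutions. 2000 viable cells/well, incubated 4 days at 37°, 5% CO2. Sedimented pellet diameters were compared visually with untreated wells, and ED50 derived as 50% growth inhibition.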

SMILES | EC50 [µg/mL]
COc1cc([C@@H]2c3cc4c(c(OC)c3[C@H](O)[C@H]3COC(=O)[C@H]23)OCO4)cc(OC)c1OC | 32 (≈ 72 µM)
COc1cc([C@@H]2c3cc4c(cc3[C@H](O[C@@H]3O[C@H](CO)[C@@H](O)[C@H](O)[C@H]3O)[C@H]3COC(=O)[C@H]23)OCO4)cc(OC)c1OC | 30 (≈ 52 µM)
COc1cc([C@@H]2c3cc4c(cc3[C@@H](O[C@@H]3O[C@@H]5CO[C@@H](C)O[C@H]5[C@H](O)[C@H]3O)[C@H]3COC(=O)[C@H]23)OCO4)cc(OC)c1O [ETOPOSIDE] | 1.1 (≈ 1.87 µM)
COc1cc([C@@H]2c3cc4c(cc3[C@H](O)[C@H]3COC(=O)[C@H]23)OCO4)cc(OC)c1OC [PODOFILOX] | 42.8 (≈ 103 µM)
COc1cc([C@@H]2c3cc4c(cc3[C@@H](O[C@@H]3O[C@@H]5CO[C@@H](c6cccs6)O[C@H]5[C@H](O)[C@H]3O)[C@H]3COC(=O)[C@H]23)OCO4)cc(OC)c1O [TENIPOSIDE] | 0.06 (≈ 0.0914 µM)

System: HeLa
Test: Cytotoxicity against human HeLa cells after 4 days by trypan blue assay
Assay type: functional
Conditions: 96 h, read-out: ED50 (the source's name)
In short: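 HeLa cells cultured in Joklik's MEM with 10% fetal calf serum, streptomycin and penicillin G (doubling time ca. 24 h). Exponentially growing cells with >95% trypan-blue viability. Lignans were taken from 0.5 or 5 mM stocks in 96% EtOH, and 24 twofold dilutions were made in medium. 2000 cells/well, 4 days at 37°, 5% CO2. Growth was scored visually by pellet diameter against untreated controls, and ED50 (50% growth inhibition) calculated.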

SMILES | EC50 [µg/mL]
COc1cc([C@@H]2c3cc4c(c(OC)c3[C@H](O)[C@H]3COC(=O)[C@H]23)OCO4)cc(OC)c1OC | 22 (≈ 49.5 µM)
COc1cc([C@@H]2c3cc4c(cc3[C@H](O[C@@H]3O[C@H](CO)[C@@H](O)[C@H](O)[C@H]3O)[C@H]3COC(=O)[C@H]23)OCO4)cc(OC)c1OC | 21.8 (≈ 37.8 µM)
COc1cc([C@@H]2c3cc4c(cc3[C@@H](O[C@@H]3O[C@@H]5CO[C@@H](C)O[C@H]5[C@H](O)[C@H]3O)[C@H]3COC(=O)[C@H]23)OCO4)cc(OC)c1O [ETOPOSIDE] | 7.9 (≈ 13.4 µM)
COc1cc([C@@H]2c3cc4c(cc3[C@H](O)[C@H]3COC(=O)[C@H]23)OCO4)cc(OC)c1OC [PODOFILOX] | 20.5 (≈ 49.5 µM)
COc1cc([C@@H]2c3cc4c(cc3[C@@H](O[C@@H]3O[C@@H]5CO[C@@H](c6cccs6)O[C@H]5[C@H](O)[C@H]3O)[C@H]3COC(=O)[C@H]23)OCO4)cc(OC)c1O [TENIPOSIDE] | 0.3 (≈ 0.457 µM)
